# Source: PubChem
# APJ antagonist – antagonists of human apelin receptor APJ, primary screen, CHO-K1 cells, beta-arrestin complementation, luminescence | P35414 | inhibition, % at 20 µM | actives 0.32% (n = 330,000) | AID 2521, 2010;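 active = inhibition above about 40% at 20 µM, limit read from the data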;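 also: cells challenged with 10 nM apelin-13 agonist together with compound; plate controls were apelin-13 plus DMSO wells for no effect and DMSO wells lacking apelin-13 for full effect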
# CXCR6 inh – CXCR6 receptor inhibitors, primary screen, cell-based, beta-arrestin, luminescence, CHO-K1 PathHunter, 1536-well; AID 602244, 2012; actives 0.36% (n = 360,000); inhibition, % at 20 µM; in the data active = inhibition above about 34%, passing the limit was not always enough;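 also: antagonist mode with CXCL16 agonist at 10 nM final; 0% = 10 nM CXCL16 with DMSO and 100% = unstimulated wells without agonist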
# EBI2 block – EBI2 receptor antagonists, beta-arrestin recruitment, primary screen, cell-based, luminescence, 7a,25-OHC stimulation, uHTS | G-protein coupled receptor 183 (Homo sapiens), P32249 | 7a,25-OHC stimulated | inhibition, % at 5 µM | actives 0.81% (n = 360,000) | AID 651636, 2012; in the data active = inhibition above about 38%;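 also: enzyme fragment complementation signal reports receptor beta-arrestin coupling in cells; 0% = agonist plus DMSO wells and 100% = wells without agonist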
# CCR6 antagonist – CCR6 receptor antagonists, primary screen, cell-based, CHO-K1, luminescence, beta-arrestin, uHTS | CHO-K1 CCR6 PathHunter beta-arrestin, CCL20-stimulated | inhibition, % at 20 µM | actives 0.49% (n = 340,000) | AID 493098, 2011;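 active = compounds whose inhibition of the agonist-driven luminescence signal at 20 µM reaches about 50%, limit read from the data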;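 also: cells stimulated with CCL20 at 14 nM final; plate controls were DMSO with CCL20 for no effect and DMSO without agonist for full effect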
# Target sequence (P51684 whole entry, looked up): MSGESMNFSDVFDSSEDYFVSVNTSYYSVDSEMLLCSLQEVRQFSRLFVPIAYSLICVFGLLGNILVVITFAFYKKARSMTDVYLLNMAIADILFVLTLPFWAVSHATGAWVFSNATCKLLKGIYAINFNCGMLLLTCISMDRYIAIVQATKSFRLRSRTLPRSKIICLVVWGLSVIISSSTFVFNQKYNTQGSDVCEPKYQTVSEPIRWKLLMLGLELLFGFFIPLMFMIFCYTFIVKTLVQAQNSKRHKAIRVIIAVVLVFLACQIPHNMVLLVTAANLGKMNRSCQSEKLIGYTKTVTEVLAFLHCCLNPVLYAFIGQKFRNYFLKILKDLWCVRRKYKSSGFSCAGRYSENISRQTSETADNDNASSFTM
# APJ ag – agonists of human apelin receptor APJ, primary screen, CHO-K1 cells, PathHunter beta-arrestin, luminescence. activation, % at 20 µM. actives 0.11% (n = 330,000). AID 2520, 2010. 0% DMSO wells, 100% apelin. P35414;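 active = activation more than six SD over the plate average, tested at 20 µM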;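 also: 0% = DMSO alone and 100% = apelin-13 at 10 nM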
#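 system = engineered CHO-K1 APJ arrestin reporter cells | input = 1000 cells per well | timing = overnight seeding, 90 min compound at 25 °C, 1 h detection | measured by = enzyme-fragment complementation luminescence | read-out = beta-arrestin recruitment to APJ as agonist activity, luminescent signal | control set = negative DMSO alone, positive Apelin-13 at 10 nM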
# * marks the source's active call; other numbers are inactive results; / = no result shown; ! = a repeat was not active. Compounds with a hit are over-represented: about 1.5% of the library has one in this group of screens.
SMILES,APJ antagonist,CXCR6 inh,EBI2 block,CCR6 antagonist,APJ ag
COc1ccc(OC(=O)N2C/C(=C/c3ccccc3)C(=O)/C(=C\c3ccccc3)C2)cc1,/,13,56*,29,/
COc1ccc(-c2nc(CS(=O)(=O)CC(=O)NC3CCCCCC3)c(C)o2)cc1,7,-5,-4,22,-2
CN(Cc1ccccc1)N=Nc1ccccc1,/,0,6,/,/
COc1cc(/C=C2\COC/C(=C\c3ccc(O)c(OC)c3)C2=O)ccc1O,44*,41*,15,56*,-9
O=C(NC(=S)NNS(=O)(=O)c1ccccc1)c1cccnc1,2,-2,6,1,-3
CCOc1ccc(NC(=O)CN(C)S(=O)(=O)c2cccs2)cc1,-9,49*,-3,9,2
CCCCc1ccc(NC(=O)CSc2nc(=O)n(CCN(C)C)c3c2CCC3)cc1,10,12,3,13,-3
CCn1nc(C)c(/C=N/NC(=O)c2c[nH]c3ccccc23)c1C,-3,-5,-11,2,-2
CCOc1ccc2nc(NC(=O)c3ccccn3)sc2c1,79*,58*,60*,79*,-9
CC(=O)OC[C@]12CC[C@H]3[C@@](C)(CC[C@H]4C(C)(C)CCC[C@]34C)[C@@H]1CC(C1=CC(=O)OC1O)O2 (stereo partly drawn),/,39,87*,/,/
Cn1cccc1C(C#N)c1cccc(F)c1C#N (stereo not drawn),34,4,-11,55*,-7
O=S(=O)(CCc1ccccc1)/N=C/c1cccs1,14,1,-19,-3,-3
CCOc1cc(/C=N/Nc2cc(C)nc(-n3nc(C)cc3C)n2)ccc1O,106*,110*,97*,116*,-16
CCOc1cc(CNC(C)(C)CO)cc(Br)c1OCc1ccc(Cl)cc1Cl,-20,-6,-21,50*,-7
CC(=O)Nc1ccc(C(=O)OCC(=O)c2ccc(C)c([N+](=O)[O-])c2)cc1,10,-5,-6,23,-5
CCCCCCCCCCCCCCCCn1cc[n+](C)c1,22,16,-7,57*!,-2
COc1ccc(C=C(C#N)C(=O)c2ccccc2)cc1,/,6,0,/,/
Nc1ccc(C(=O)N/N=C\c2cc(N=Nc3cccc4ccccc34)ccc2O)cc1,31,28,10,59*,-5
COc1ccc(NC(=O)/C(Cl)=C(/Cl)S(=O)(=O)Cc2ccc(C)cc2)cn1,/,48*,70*,57*,/
N#CC(=C1C=CC(=NO)C(Cl)=C1)c1ccc(Cl)cc1,/,33,-20,67*,/
COc1ccc(C=NNc2nc3ccccc3s2)cc1,/,-4,-2,-16,/
CNC(=O)c1ccc(S(=O)(=O)c2ccc(Cl)cc2)c(NC(C)=O)c1,10,8,-16,-3,-4
COc1ccccc1/C=C/C(=O)/C=C/c1ccccc1O,/,14,44*,30,/
COc1ccc(/C(N)=N/OC(=O)c2cccc([N+](=O)[O-])c2)cc1OC,-38,-8,5,-3,20
CCC(=O)Nc1ccc2ccccc2c1,-19,-6,-3,5,0
SMILES,APJ antagonist,CXCR6 inh,EBI2 block,CCR6 antagonist,APJ ag
c1cc2c(cc1C1CCCCC1)c1c3n2CCCNC3CCC1 (stereo not drawn),-4,4,-17,71*,0
CCc1ccc(C(=O)NC(CCSC)C(=O)O)cc1 (stereo not drawn),8,0,-3,-3,-5
CN(CC(=O)Nc1cccc(F)c1)C(=O)c1cccnc1Sc1ccccc1,10,0,-1,11,2
COc1cc(N=Nc2ccc(Br)cc2)cc(C=O)c1O,/,53*,20,/,/
CN1CCN(c2ccc([N+](=O)[O-])c(-n3nc(-c4ccccc4)c4ccccc4c3=O)c2)CC1,15,18,-3,52*,-4
COc1ccccc1C(c1nnnn1Cc1ccccc1)N1CCN(C2CCCC2)CC1 (stereo not drawn),-7,-7,-3,5,-1
O=C(/C=C/c1ccc2c(c1)OCO2)N1CCCCC1,12,-4,21,8,-2
CC(=O)Nc1ccc(C(=O)NCC(=O)OCc2c(F)cccc2Cl)cc1,16,-19,4,3,-2
N#C/C(=C\c1ccc(-c2ccc([N+](=O)[O-])cc2)o1)C(=O)Nc1nc(-c2cccs2)cs1,18,34,16,58*,-3
COc1ccc(NC(=S)c2ccccc2)cc1,5,4,-6,10,-2
COC(=O)C1(Cc2cc(-c3ccc(Cl)cc3)no2)CCN(C(=O)OC(C)(C)C)CC1,-50,-3,0,12,-3
COc1ccc(Nc2c([N+](=O)[O-])ccc3c2=NC2(CCCCC2)N=3)cc1,-20,-3,61*,10,-1
C=CCN1C(=O)/C(=C2/Sc3ccccc3N2CC)SC1=S,15,-12,-8,0,-3
C(=N\Nc1nc(-c2ccccc2)cs1)/c1ccco1,-54,-16,-14,-18,10*
Oc1ccc(CN2CCc3ccccc3C2)c2cccnc12,21,27,67*,44,-6
COc1ccc(N2CCN(S(=O)(=O)CCNC(=O)/C=C/c3ccc4c(c3)OCO4)CC2)cc1,-27,-8,13,1,-1
Cc1nc2c(-c3ccc(Cl)cc3)c(C)[nH]n2c(=O)c1Cc1ccccc1,-5,43*,-20,47,1
Cc1ccc(S(=O)(=O)N2CCCCC2)cc1NC(=O)Cn1ncc(Cl)c(Cl)c1=O,-2,24,63*,13,1
CN1CCc2nc(SCc3ccc(Cl)cc3)c(C#N)c(-c3cccs3)c2C1,27,/,/,74*,-1
CCOC(=O)SC1=N/C(=C\c2ccc(N(C)C)cc2)C(=O)S1,22,20,-24,51*,-8
CSc1ccc(/C=C/c2ccc3cccc(O)c3n2)cc1,11,4,11,12,-2
Cc1cc(C)c(S(=O)(=O)/N=C2/C=C(Sc3ncn[nH]3)C(=O)c3ccccc32)cc1C,/,46*,11,79*,/
N#CC(C(=S)Nc1ccccc1)c1nc2ccccc2[nH]1 (stereo not drawn),24,-4,2,30,-3
OC(COCc1ccccc1)CN1CCN(Cc2ccc3c(c2)OCO3)CC1 (stereo not drawn),4,-2,-4,8,-3
